Measurements reported in ChEMBL document CHEMBL1123261, “Comparative antiaggregatory activity in human platelets of a benzopyranone aci-reductone, clofibric acid, and a 2,3-dihydrobenzofuran analogue” (J Med Chem, 1986).

Key:
Assay type in all cases: functional, organism-based
Homo sapiens [1] = species: Homo sapiens; assay: Compound was tested for the inhibitory activity against serotonin secretion by adenosine -Diphosphate (ADP (1-5 uM)).
Summary of the method: (§1)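 Human platelet-rich plasma (3 × 10^8/mL) prelabeled with [14C]serotonin. Inhibitor added 1 min before the inducer: ADP 1–5 μM, AA 0.2–1 mM, or U46619 0.3 μM with aspirin 1 mM. Dense-granule secretion measured as release of radioactivity. Mean IC50 ± SEM, three to nine donors.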

Homo sapiens [2] = species: Homo sapiens; assay: Compound was tested for the inhibitory activity against human platelet aggregation by U46,619 (0.3 uM) + Aspirin (ASA, 1 mM).
Summary of the method: (§2)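 Human platelet-rich plasma, count adjusted to 3 × 10^8/mL. Turbidometric (Born) aggregometry. Inhibitor added 1 min before inducer, which was used at the minimum level giving maximal aggregation. IC50 taken from change in light-transmittance amplitude after 6 min for ADP (secondary aggregation only) and 4 min for AA and U46619. U46619 samples contained aspirin 1 mM. Mean ± SEM, three to nine donors.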

Homo sapiens [3] = species: Homo sapiens; assay: Compound was tested for the inhibitory activity against human platelet aggregation by adenosine -Diphosphate (ADP (1-5 uM)); summary of the method: as §2
Homo sapiens [4] = species: Homo sapiens; assay: Compound was tested for the inhibitory activity against human platelet aggregation by arachidonic acid (AA (0.1-1 mM)).; conditions: in the assay text read “AA (0.2-1 mM)” for “AA (0.1-1 mM)”; summary of the method: as §2
Homo sapiens [5] = species: Homo sapiens; assay: Compound was tested for the inhibitory activity against serotonin secretion by arachidonic acid (AA (0.1-1 mM)).; conditions: in the assay text read “AA (0.2-1 mM)” for “AA (0.1-1 mM)”; summary of the method: as §1
Homo sapiens [6] = species: Homo sapiens; assay: Compound was tested for the inhibitory activity against serotonin secretion by U-46,619 (0.3 uM) + Aspirin (ASA, 1 mM).; summary of the method: as §1
Homo sapiens [7] = species: Homo sapiens; assay: Compound was tested for the inhibitory activity against serotonin secretion by adenosine -Diphosphate (ADP (1-5 uM)); summary of the method: as §1

Structure (SMILES)	IC50 (Homo sapiens [1])	IC50 (Homo sapiens [2])	IC50 (Homo sapiens [3])	IC50 (Homo sapiens [4])	IC50 (Homo sapiens [5])	IC50 (Homo sapiens [6])	IC50 (Homo sapiens [7])
O=C(O)C1Cc2cc(Cl)ccc2O1 (stereo not given)	419 µM	1480 µM	533 µM	851 µM	1010 µM	1440 µM	
O=c1c(O)c(O)oc2ccc(Cl)cc12		1510 µM	363 µM	739 µM	814 µM	2380 µM	466 µM
CC(C)(Oc1ccc(Cl)cc1)C(=O)O [CLOFIBRIC ACID]		> 4000 µM		> 3070 µM	> 3430 µM		
